Reference: publication PMC4229637 (British Journal of Cancer, 2014)
Where two headings read alike, the source gives them in different places.

Key:
[1] = MK-2206 plasma concentration; format: in vivo, human; conditions: for Plasma MK-2206, Median / Plasma MK-2206, Range: cycle 1 day 8
AKT1 = conditions: read-out: IC50 AKT1; ref Yap et al, 2011; cited from earlier work
AKT2 = conditions: read-out: IC50 AKT2; ref Yap et al, 2011; cited from earlier work
AKT3 = conditions: read-out: IC50 AKT3; ref Yap et al, 2011; cited from earlier work
patients = conditions: cited from earlier work; for main toxicities: single agent phase I
[2] = ref Biondo et al, 2011, Yap et al; cited from earlier work
[3] = MK-0752 plasma concentration; format: in vivo, human
Procedure, shortened: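 Test compound was given orally at 1800 mg once weekly with IV anti-IGF-1R antibody once weekly, in 28-day cycles. Pre-dose plasma was taken weekly during cycle 1 and on day 1 of subsequent cycles. Plasma levels were quantified by validated HPLC-MS/MS.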

[4] = Dalotuzumab concentration in serum; format: in vivo, human; conditions: for Serum dalotuzumab, Median / Serum dalotuzumab, Range: cycle 1 day 8
[5] = Ridaforolimus concentration in whole blood; format: in vivo, human; conditions: cycle 1 day 8; Dalotuzumab (10 mg kg^–1 QW)+ridaforolimus (20 mg QD × 5); N=4; some samples up to 2.5 h post dose
[6] = Dalotuzumab (10 mg kg^–1 QW)+MK-2206 (90 mg QW), N=3
[7] = Dalotuzumab (10 mg kg^–1 QW)+MK-2206 (135 mg QW), N=8
[8] = Dalotuzumab (10 mg kg^–1 QW)+MK-2206 (150 mg QW), N=10
[9] = Dalotuzumab (10 mg kg^–1 QW)+MK-2206 (200 mg QW), N=3
[10] = cycle 1 day 8, Dalotuzumab (7.5 mg kg^–1 QW)+MK-0752 (1800 mg QW), N=3
[11] = Dalotuzumab (7.5 mg kg^–1 QW)+MK-0752 (1800 mg QW), N=4
[12] = Dalotuzumab (10 mg kg^–1 QW)+MK-0752 (1800 mg QW), N=11
[13] = Dalotuzumab (10 mg kg^–1 QW)+ridaforolimus (20 mg QD × 5), N=2
[14] = phase I clinical trial of single-agent dalotuzumab, ref Atzori et al, 2011

For `NC1(c2ccc(-c3nc4ccn5c(=O)[nH]nc5c4cc3-c3ccccc3)cc2)CCC1` [MK-2206], the “dose proportional increase of Ctrough levels” value ([1]; MK-2206 90, 135, 150, and 200 mg QW) was “not discernible”, the “Plasma MK-2206, Median” value [1, 6] was 12.9 nmol l^–1 and the “Plasma MK-2206, Range” value [1, 6] was 10.3–20.4 nmol l^–1. For the same compound, the “Plasma MK-2206, Median” value [1, 7] was 29.1 nmol l^–1, the “Plasma MK-2206, Range” value [1, 7] was 0.687–41.1 nmol l^–1 and the “Plasma MK-2206, Median” value [1, 8] was 9.08 nmol l^–1. The “Plasma MK-2206, Range” value [1, 8] was 0.736–26.7 nmol l^–1, the “Plasma MK-2206, Median” value [1, 9] was 37.6 nmol l^–1 and the “Plasma MK-2206, Range” value [1, 9] was 20.3–50.9 nmol l^–1. The IC50 (AKT1) was […], the IC50 (AKT2) was 12 nM and the IC50 (AKT3) was 65 nM. For the same compound, the main toxicities (patients; ref Biondo et al, 2011, Yap et al) was “rash, nausea, vomiting, diarrhoea, and hyperglycaemia”, the RP2D (patients; single agent, weekly, ref Biondo et al, 2011) was 135 to 200 mg and the half-life [2] was 40 to 100 h.
With `O=C(O)CC[C@H]1CC[C@@](c2cc(F)ccc2F)(S(=O)(=O)c2ccc(Cl)cc2)CC1` [MK-0752] the “Plasma MK-0752, Median” value [3, 10] was 8.06 μmol l^–1, the “Plasma MK-0752, Range” value [3, 10] was 1.49–11.6 μmol l^–1 and the “Plasma MK-0752, Median” value ([3]; cycle 1 day 8, Dalotuzumab (10 mg kg^–1 QW)+MK-0752 (1800 mg QW), N=11) was 1.63 μmol l^–1. For the same compound, the “plasma trough levels, patients receiving 7.5 mg kg^–1 vs 10 mg kg^–1 dalotuzumab” value ([3]; weekly dosing with 1800 mg MK-0752) was “comparable” and the main toxicities (patients; ref Krop et al, 2012) was “fatigue, nausea, and diarrhoea”.
With “Dalotuzumab: humanised IgG1 monoclonal antibody that binds IGF-1R” the “Serum dalotuzumab, Median” value [4, 11] was 39.3 μg ml^–1, the “Serum dalotuzumab, Range” value [4, 11] was 16.7–91.7 μg ml^–1 and the “Serum dalotuzumab, Median” value [4, 12] was 41.7 μg ml^–1. For the same compound, the “Serum dalotuzumab, Range” value [4, 12] was 5.69–97.9 μg ml^–1, the “Serum dalotuzumab, Median” value [4, 6] was 33.8 μg ml^–1 and the “Serum dalotuzumab, Range” value [4, 6] was 29.3–56.6 μg ml^–1. For the same compound, the “Serum dalotuzumab, Median” value [4, 7] was 52.2 μg ml^–1, the “Serum dalotuzumab, Range” value [4, 7] was 45.2–102 μg ml^–1 and the “Serum dalotuzumab, Median” value [4, 8] was 63.5 μg ml^–1. For the same compound, the “Serum dalotuzumab, Range” value [4, 8] was 43.7–86.4 μg ml^–1, the “Serum dalotuzumab, Median” value [4, 9] was 52.3 μg ml^–1 and the “Serum dalotuzumab, Range” value [4, 9] was 45.4–92.3 μg ml^–1. The “Serum dalotuzumab, Median” value [4, 13] was 49.6 μg ml^–1, the “Serum dalotuzumab, Range” value [4, 13] was 32.5–66.7 μg ml^–1 and the “Trough concentrations (Ctrough) after the first administration” value ([4]; dalotuzumab 7.5 and 10 mg kg^–1, generally exceeded the target threshold level) was greater than 25 μg ml^–1. The “Maximum tolerated dose (MTD)” value (patients; [14]) was “not reached”, the “most common adverse events” value (patients; [14]) was “fatigue, hyperglycaemia, and back pain” and the “recommended phase II dose (RP2D)” value (patients; [14]) was 10 mg kg^–1 per week.
For `CO[C@H]1C[C@@H]2CC[C@@H](C)[C@@](O)(O2)C(=O)C(=O)N2CCCC[C@H]2C(=O)O[C@H]([C@H](C)C[C@@H]2CC[C@@H](OP(C)(C)=O)[C@H](OC)C2)CC(=O)[C@H](C)/C=C(\C)[C@@H](O)[C@@H](OC)C(=O)[C@H](C)C[C@H](C)/C=C/C=C/C=C/1C` [Ridaforolimus], the “Whole blood ridaforolimus, Median” value [5] is given as 86.7 ng ml^–1, the “Whole blood ridaforolimus, Range” value [5] is given as 3.12–184 ng ml^–1 and the RP2D (patients; IV, 5 days every 2 weeks, ref Mita et al, 2008) is given as 12.5 mg daily. For the same compound, the Main adverse events (patients; single agent phase I trials, ref Mita et al, 2013, Mita et al, 2008) was “mucositis, fatigue, rash, nausea, diarrhoea, myelosuppression, and dyslipidaemia”.
